Screening results (PubChem)
This is a sample that favours compounds with a hit; in the whole collection about 3% have one here.
Cardio protect: cardioprotection against H2O2-induced cell death, primary screen, uHTS, H9c2 cells, ATPLite luminescence. H9c2 cardiomyocytes, H2O2 injury protection, 2 h. protection from H2O2 cell death, % at 20 µM. actives 0.63% (n = 360,000). AID 588492, 2011;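 active = compounds giving at least 50% protection of heart cells from peroxide-induced death in the single-dose screen, raw or plate-pattern-corrected value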;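 also: 0% = DMSO wells with peroxide and 100% = DMSO wells without peroxide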
Myeloid diff 2: induction of myeloid progenitor differentiation, primary screen, cell-based, flow cytometry, MLPCN library. ER-HoxA9 myeloid progenitors, lysozyme-GFP differentiation. calls only at 10 µM. actives 1% (n = 360,000);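 active = normalized GFP-positive differentiation at or above the plate's own cutoff, the solvent-only control mean plus 3 SD; inconclusive = no clear call, values can overlap the other calls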;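 also: cells exposed to compound for four days before flow analysis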
HNF4A DNA FP: change in binding of human HNF4A to DNA, primary screen, biochemical, fluorescence polarization, FITC-DNA; Hepatocyte nuclear factor 4-alpha (Homo sapiens), P41235; 1 h; activity change, % at 10 µM; actives 0.3% (n = 360,000); AID 1224865, 2016; in the data active = activity change above about 30%, passing the limit was not always enough
SENP1 FRET inh: human SENP1 catalytic domain inhibitors, primary screen, biochemical, FRET, uHTS; actives 0.21% (n = 360,000); recombinant SENP1 catalytic domain, CyPet-SUMO1-YPet FRET cleavage; inhibition, % at 10 µM; Sentrin-specific protease 1 (Homo sapiens), Q9P0U3;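 active = inhibition at least 30% at 10 µM, raw YFP signal under a set limit, fluorescence ratio 0.5 to 1.5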;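 also: 0% = enzyme with DMSO and 100% = no enzyme wells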
Target sequence (Q9P0U3 419-644 limits assumed): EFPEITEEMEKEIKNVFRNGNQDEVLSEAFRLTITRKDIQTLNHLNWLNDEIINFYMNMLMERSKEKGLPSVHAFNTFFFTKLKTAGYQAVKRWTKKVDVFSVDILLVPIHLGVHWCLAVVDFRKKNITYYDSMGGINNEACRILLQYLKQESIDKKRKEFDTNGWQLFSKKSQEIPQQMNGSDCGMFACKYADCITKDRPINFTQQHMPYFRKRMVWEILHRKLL
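System: Recombinant human SENP1 catalytic domain, His6-tagged | Incubation: Enzyme reaction for 50 min at room temperature, dark | Medium: Tris pH 8 with BME, BSA, NP40 and catalase | Also added: 25 nM SUMO1 FRET substrate | Compound: 10 µM single point, 0.5% DMSO | Measured by: FRET fluorescence in CFP and YFP emission channels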
Granule exo inh: LAMP-1 surface exposure blockers, TALL-104 cells – cell-based, flow cytometry, MLPCN library, primary screen | inhibition, % at 10 µM | TALL-104 LAMP-1 surface exposure; cells stimulated with thapsigargin and PMA | AID 651702, 2012 | actives 0.66% (n = 360,000);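 active = inhibition above about 55%, limit read from the data; inconclusive = no clear call, values can overlap the other calls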
Pemphigus Ab inh: inhibitors of pemphigus antibody binding to DSG3, primary screen, biochemical, bead-based, flow cytometry, scFv-GFP | DSG3-coupled beads, scFv-anti-DSG3-GFP binding; stronger effect = lower value | actives 0.48% (n = 310,000) | AID 588358, 2011 | Desmoglein-3 (Homo sapiens), P32926 | binding (percent of control), % at 10 µM;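 active = binding more than 3 SD below its plate's average and above zero; inconclusive = below that plate limit but binding exactly zero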;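 also: hits lower antibody fragment binding to DSG3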
* marks the source's active call; other numbers are inactive results; i = inactive; ? = inconclusive; / = no result shown; + = active, no number.

SMILES | Cardio protect | Myeloid diff 2 | HNF4A DNA FP | SENP1 FRET inh | Granule exo inh | Pemphigus Ab inh
CN(C)c1ccc(/C=C2\C(=N)N3N=C(CC(=O)N4CCCCC4)SC3=NC2=O)cc1 | -7 | + | 135 | -22 | -1 | 752
Cc1ccc(NC(=O)CN(C)C(=O)/C=C/c2ccc3c(c2)OCO3)cc1 | -2 | i | 1 | 0 | -4 | 106
COC(=O)[C@]12CCCCC=C1N(Cc1ccc3c(c1)OCO3)C(=O)[C@H](CC(=O)NCc1ccccc1)C2 | / | i | 8 | 5 | 11 | /
CCC1=NN2C(=N)/C(=C\c3ccc(OCc4cc(=O)n5nc(CC)sc5n4)c(OC)c3)C(=O)N=C2S1 | 13 | i | -42 | -10 | -1 | 62*
CCN(CC(=O)Nc1cc(Cl)ccc1C)C(=O)C1CCN(c2ncnc3sc(C)c(C)c23)CC1 | 77* | i | -1 | -4 | -11 | 110
CCCc1cc(=O)[nH]c(N/N=C/C=C\c2ccccc2)n1 | 5 | i | 0 | -2 | -1 | 95
OCCN(Cc1ccccc1)Cc1ccccc1O | -5 | i | -2 | 2 | 0 | 86
CCN(CC)S(=O)(=O)c1ccc(N2CCCCC2)c(NC(=O)/C(C#N)=C/c2ccc(OC)cc2)c1 | -1 | + | 4 | -8 | -3 | 99
O=c1oc2ccccc2cc1-c1nc2ccccc2o1 | -6 | i | 4 | -64 | -1 | 97
CCN(CC)CCN(C(=O)C1=COCCO1)c1nc2ccc(C)cc2s1 | 4 | + | 3 | 0 | 39 | 155
CSCCC(NC(=O)c1ccccc1Br)C(=O)NCC1CCCCC1 (centres undefined) | 5 | + | -3 | 0 | -4 | 106*
COc1ccc(N2CCN(C(=O)c3ccccc3NC(=O)c3ccccc3)CC2)cc1 | -1 | i | 0 | 2 | 3 | 118
O=C(COC(=O)c1ccc(S(=O)(=O)N2CCc3ccccc3C2)cc1)NC1CCS(=O)(=O)C1 (centres undefined) | -4 | i | 0 | 2 | 6 | 67*
Oc1ccc(/C=N/NC(=S)NCCN2CCOCC2)c(O)c1 | 4 | i | 1 | -9 | -2 | 97
O=C(CSc1ccc2nnc(-c3ccccn3)n2n1)Nc1ccccc1F | 10 | i | -2 | -2 | 1 | /
CCOc1ccc(N2C(=O)C(C)CNC2=S)cc1 (centres undefined) | 7 | i | -1 | 0 | -1 | 109
COc1c(OC(C)=O)c(=O)n2c3ccccc3c3ccnc1c32 | 7 | i | 1 | 69* | 5 | 103
CC1CCN(CC(=O)N(C)c2c(N)n(Cc3ccccc3)c(=O)[nH]c2=O)CC1 | -3 | + | 6 | -3 | 2 | 113
CN(C)S(=O)(=O)Nc1ccccc1C(N)=O | 2 | i | 3 | 3 | -4 | 99
O=C(CN1C(=O)c2ccccc2S1(=O)=O)NCc1cccs1 | 2 | i | 1 | 0 | -2 | 119
O=c1cc(-c2ccccc2Cl)oc2cccc(O)c12 | -5 | i | 2 | 3 | -1 | 102
CC(C)(C)OC(=O)NCc1ccc(CNC(=O)c2nc[nH]c2C(=O)NCc2ccccc2)cc1 | -3 | i | -3 | 4 | -11 | 103
CCN(CCO)c1ncnc2c1sc1nc(C(C)C)c3c(c12)CC(C)(C)OC3 | 60* | i | 2 | -3 | -2 | 102
CC(=O)Nc1ccc(C(=O)N2CCN(S(=O)(=O)c3ccc4c(c3)OCCCO4)CC2)cc1 | 2 | i | -3 | -1 | 2 | /
O=C(c1ccc([N+](=O)[O-])o1)N1CCN(c2nc3c(F)cc(F)cc3s2)CC1 | 0 | i | 4 | 0 | -2 | 99
Cc1cc(=O)oc(C)c1C(=O)n1nc(C)c2c1C[C@@H]1[C@H]2C1(C)C | 6 | i | 52* | -3 | 6 | 105
CCCCn1c(-c2ccc(Br)cc2F)nc2c1c(=O)[nH]c(=O)n2CC(C)C | 12 | i | -1 | -1 | 6 | 56*
